# Measured values gathered from unrelated publications.
# Compare with care: the assays were run in different laboratories.
# Target: Proto-oncogene tyrosine-protein kinase ROS (ROS1, Homo sapiens, UniProt P08922)
SMILES,assay,setting,endpoint,result
CC1=C(C#N)C(c2ccc3c(c2)c(NC(=O)c2ccccc2C)nn3C)C(C#N)=C(C)N1,"cell-free assay, competition with immobilised ligand",1 µM,remaining binding,100%
Cc1ccc(NC(=O)c2ccc(C)c(C(F)(F)F)c2)cc1C#Cc1nn(C2CCC(O)CC2)c2ncnc(N)c12 (stereo not drawn),cell-free assay,10 µM,remaining signal,82%
Cc1ccc(Nc2nccc(N(C)c3ccc4c(C)n(C)nc4c3)n2)cc1S(N)(=O)=O,"enzyme activity, inhibitor",10 µM,inhibition,13%
CNC(=O)c1cc(Oc2ccc(NC(=O)Nc3ccc(Cl)c(C(F)(F)F)c3)cc2)ccn1,cell-free assay,0.5 µM,remaining signal,95.7%
CCCOc1ccc([C@@H]2[C@@H](C(=O)O)[C@H](c3ccc4c(c3)OCO4)CN2CC(=O)Nc2c(CC)cccc2CC)cc1,"cell-free assay, competition with immobilised ligand",1 µM,remaining binding,90%
COc1cc2c(N3CCN(C(=O)Nc4ccc(OC(C)C)cc4)CC3)ncnc2cc1OCCCN1CCCCC1,cell-free assay,0.5 µM,remaining signal,90.1%
CC(C)(O)[C@H]1CC[C@H](Nc2ccc3ncc(-c4cccc(C(F)(F)F)c4)n3n2)CC1,"enzyme activity, inhibitor",1 µM,remaining activity,25.1%
CNCc1ccc(-c2cc(-c3nc(-c4ccc(S(=O)(=O)C(C)C)cc4)cnc3N)on2)cc1,"enzyme activity, inhibitor",0.4 µM,inhibition,0%
CCN(CC)CCNC(=O)c1c(C)[nH]c(/C=C2\C(=O)Nc3ccc(F)cc32)c1C,"enzyme activity, inhibitor",10 µM,inhibition,35%
CN1CC(Oc2cnc(C#N)cc2-c2ccn3nc(NC(=O)C4CC4)cc3c2)C1,"enzyme activity, inhibitor",1 µM,inhibition,8%
COc1cc2nccc(Oc3ccc(NC(=O)c4c5n(n(-c6ccc(F)cc6)c4=O)CCCC5)cc3)c2cc1OC,"enzyme activity, inhibitor",0.1 µM,inhibition,26%
CCCS(=O)(=O)Nc1ccc(F)c(C(=O)c2c[nH]c3ncc(-c4ccc(Cl)cc4)cc23)c1F,"enzyme activity, inhibitor",1 µM,inhibition,< 10%
CNC(=O)c1cc2c(Oc3ccc(NC(=O)C4(C(=O)Nc5ccc(F)cc5)CC4)cc3)ccnc2cc1OC,"enzyme activity, inhibitor, radiometric",1 µM,inhibition,89%
COCCOc1nc(-c2ccc(Cl)nc2)nc2c1CN(C(=O)c1ncn3ccccc13)CC2,"cell-free assay, competition with immobilised ligand",0.1 µM,remaining binding,100%
CCCOc1ccc(OC)c(F)c1C(=O)c1ccc(C(=O)N[C@@H]2CNC[C@H]2NC(=O)c2ccc3[nH]ncc3c2)cc1,"enzyme activity, inhibitor",10 µM,remaining activity,105%
O=C(N[C@H]1CCCCC/C=C\C2C[C@@]2(C(=O)O)NC(=O)[C@@H]2C[C@@H](Oc3ccncc3)CN2C1=O)OC1CCCC1 (stereo partly drawn),"cell-free assay, competition with immobilised ligand",1 µM,remaining binding,92%
Cc1sc(C(=O)NC2COC2)cc1-n1cc(NC(=O)Nc2c(F)cccc2Cl)cn1,"enzyme activity, inhibitor",10 µM,remaining activity,102%
CC(=O)c1c(NS(C)(=O)=O)c2cc(-c3ccc(Cl)cc3)c(-c3ccc(Cl)cc3Cl)nc2n(C)c1=O,"cell-free assay, competition with immobilised ligand",1 µM,remaining binding,100%
Cc1ccc(C(=O)NCc2ccsc2)cc1C#Cc1cn(C(C)C)c2ncnc(N)c12,"enzyme activity, inhibitor",1 µM,activity vs control,92%
COc1ccc(COc2ccc(Cc3cnc(N)nc3N)cc2OC)cc1,cell-free assay,0.5 µM,remaining signal,99.9%
Cc1c(NC(=O)c2cc(C(N)=O)nc3cc(F)ccc23)c(C(F)(F)F)nn1Cc1ccc(C#N)cc1,"cell-free assay, competition with immobilised ligand",1 µM,remaining binding,99%
COc1cc2ncnc(Nc3ccc(Oc4ccccc4)cc3C)c2cc1OC,"enzyme activity, inhibitor",1 µM,inhibition,4%
CC(=O)N1CCC(c2ccc(C(=O)NC(=N)N)cc2C(F)(F)F)CC1,"cell-free assay, competition with immobilised ligand",1 µM,remaining binding,100%
F[C@@H]1CCN(c2nccc(-c3cnn4ncccc34)n2)C1,binding,1 µM,remaining binding,88%
CCC(=O)N[C@@H]1CC[C@H](C(=O)N(C)c2ccc(-c3nc4ccccc4o3)cc2)C1,"cell-free assay, competition with immobilised ligand",1 µM,remaining binding,100%
N#CCCc1ccc2c(c1)-c1[nH]c3ccc([N+](=O)[O-])cc3c1CC(=O)N2,cell-free assay,0.5 µM,remaining signal,71%
CC(C)(C)c1nc(-c2cccc(NS(=O)(=O)c3c(F)cccc3F)c2F)c(-c2ccnc(N)n2)s1,"enzyme activity, inhibitor, radiometric",1 µM,remaining activity,96%
